Lmaj promast = reduces viability of Leishmania major promastigotes; 200,000 tested, 9% active; AID 1063; resazurin fluorescence viability; inhibition, % at 10 µM; in the data active = inhibition above about 50%;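 also: promastigotes grown with compound for 44 hours at 28 °C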
Diaphorase inh = diaphorase inhibition or chemical oxidation counter-screen; inhibition, % at 20 µM; diaphorase resazurin-to-resorufin fluorescence, NADH, 16 min; bacterial (C. kluyveri) enzyme, not human; 190,000 tested, 0.69% active;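 active = primary screen inhibition at 20 µM above a set limit, cut at about 50% in these data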;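 also: plate controls were DMSO with full reaction for no effect and wells lacking NADH for full effect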
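Assay system – diaphorase enzyme from Clostridium kluyveri · Amount – diaphorase 0.14 U/mL (working solution) · Times – reaction incubation of 16 min at room temperature · Controls – No-NADH positive control and DMSO neutral control · Signal – resorufin fluorescence 544/590 nm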
KCC2 mod = KCC2 (human) Cl- transport modulation. Q9H2X9. KCC2 cells, thallium flux FluoZin-2 fluorescence. B-score of Tl+ flux slope (higher = more flux/activation; lower = inhibition) at 10 µM. 190,000 tested, 2.2% active. AID 1456;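 active = thallium flux slope and its plate-corrected score both differing from the plate sample mean at a set confidence after two filtering rounds, in either direction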;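 also: slope of fluorescence scaled to starting intensity during 10 to 20 s after thallium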
Target sequence (Q9H2X9 whole entry, looked up): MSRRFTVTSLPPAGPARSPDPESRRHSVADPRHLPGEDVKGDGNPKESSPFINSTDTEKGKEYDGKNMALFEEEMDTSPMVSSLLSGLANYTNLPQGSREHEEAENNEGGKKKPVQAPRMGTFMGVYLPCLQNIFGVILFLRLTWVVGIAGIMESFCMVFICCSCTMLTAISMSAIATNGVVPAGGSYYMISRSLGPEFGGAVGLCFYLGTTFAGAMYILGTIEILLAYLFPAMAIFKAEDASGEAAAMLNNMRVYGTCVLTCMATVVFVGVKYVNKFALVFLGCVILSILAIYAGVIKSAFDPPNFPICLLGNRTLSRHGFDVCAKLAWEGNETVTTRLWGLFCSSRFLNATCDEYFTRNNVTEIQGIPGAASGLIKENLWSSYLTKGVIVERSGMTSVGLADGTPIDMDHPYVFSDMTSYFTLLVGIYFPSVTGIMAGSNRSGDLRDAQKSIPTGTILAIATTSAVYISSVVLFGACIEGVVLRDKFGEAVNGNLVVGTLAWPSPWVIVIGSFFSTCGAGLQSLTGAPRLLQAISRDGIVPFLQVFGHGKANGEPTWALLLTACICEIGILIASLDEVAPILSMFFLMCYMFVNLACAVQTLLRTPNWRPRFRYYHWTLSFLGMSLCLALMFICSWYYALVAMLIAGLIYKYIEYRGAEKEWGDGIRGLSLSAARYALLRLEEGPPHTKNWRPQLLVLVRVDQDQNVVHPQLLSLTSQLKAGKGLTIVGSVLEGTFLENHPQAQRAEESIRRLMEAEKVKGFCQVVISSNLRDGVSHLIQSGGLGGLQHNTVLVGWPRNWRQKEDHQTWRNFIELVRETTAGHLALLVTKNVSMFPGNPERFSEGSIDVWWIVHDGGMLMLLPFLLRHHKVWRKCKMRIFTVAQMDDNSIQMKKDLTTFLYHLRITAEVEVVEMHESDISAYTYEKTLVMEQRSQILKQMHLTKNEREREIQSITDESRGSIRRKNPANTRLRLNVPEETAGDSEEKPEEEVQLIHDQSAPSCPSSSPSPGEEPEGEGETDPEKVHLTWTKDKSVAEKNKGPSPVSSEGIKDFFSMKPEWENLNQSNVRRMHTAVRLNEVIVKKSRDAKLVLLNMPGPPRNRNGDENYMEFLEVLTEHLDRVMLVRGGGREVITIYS
WT yeast gro inh = growth inhibition of WT yeast, mitochondrial fusion screen | mitochondrial fusion phenotypic screen, WT strain | inhibition, % at 10 µM | 190,000 tested, 2.1% active | AID 1362; in the data active = inhibition above about 58%; tested in S. cerevisiae
Diaphorase act = activates diaphorase or chemically reduces, flagging diaphorase assay artifacts | 190,000 tested, 0.005% active | Diaphorase/resazurin coupled assay, resorufin fluorescence, 16 min; stronger effect = higher value; 1 = vehicle wells, 0 = NADH-free wells | activation factor at 20 µM | AID 1229;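 active = diaphorase activity raised at least twofold by the compound at 20 µM; inactive = activation factor below 2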
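Test system: Clostridium kluyveri diaphorase, purified enzyme. Buffer or medium: 50 mM HEPES pH 7.4 buffer plus MgCl2 and Tween 20. Also added: 0.114 mM NADH and 0.1 mM resazurin, final amounts. Dosing: compound 20 µM once, DMSO 1%. Schedule: 16 min enzyme reaction, ambient temperature. Detection: fluorescence of resorufin, 544 nm excitation, 590 nm emission.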
ROMK primary = modulators of human ROMK potassium channel. B-score at 10 µM. 130,000 tested, 2% active. Tet-inducible ROMK, thallium flux fluorescence; actives lie on both sides;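 active = signal ratio slope over the read window, or its plate-corrected B-score, at least 3 SD from the plate mean, either direction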;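 also: B-score of the F/F0 ratio slope over 7 to 12 s after thallium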
* = called active by the depositor; nt = no result given. Most compounds without a hit are left out; they make up all but 12% or so of the library.

SMILES | Lmaj promast | Diaphorase inh | KCC2 mod | WT yeast gro inh | Diaphorase act | ROMK primary
CC1CCc2sc3nc(NCc4ccco4)n4ncnc4c3c2C1 (stereo not drawn) | 5 | 24 | 0.06 | 82* | 0.8 | 0.48
Cc1ccc(C2CC(c3ccc(NS(C)(=O)=O)cc3)=NN2C(=O)c2ccco2)cc1 (stereo not drawn) | -4 | 20 | -2.1 | -10 | 0.8 | 0.028
OC(COc1ccc2ccccc2c1)Cn1ccnc1 (stereo not drawn) | 98* | 4 | 1.1 | -1 | 1 | nt
CCc1cc(=O)oc2c(C)c(OCC(=O)N3CCCc4ccccc43)ccc12 | 89* | 18 | nt | -4 | 0.8 | -0.55
CCC1CCCCN1C(=O)Cn1c(C(=O)OC)cc2ccsc21 (stereo not drawn) | 8 | 8 | 0.75 | 14 | 0.9 | nt
O=C(CSc1nnc(-c2ccccc2)c(-c2ccccc2)n1)Nc1ncc(Cl)cc1Cl | 41 | 17 | -0.1 | 36 | 0.8 | nt
Cc1ccc(S(=O)(=O)NCc2c(-c3ccccc3)noc2C)cc1 | nt | nt | -1.4 | nt | nt | nt
CCOc1cccc(/C=N/NC(=O)c2cc(-c3cccn3C)n[nH]2)c1O | 98* | 29 | -1.2 | -5 | 0.7 | -0.32
Oc1ccc(C2=NNC(=NCc3ccc4c(c3)OCO4)SC2)c(O)c1 | -5 | 37 | 0.06 | -1 | 0.6 | nt
O=C(NCc1ccc(Cl)cc1)c1ccccc1CCc1ccccc1 | 1 | 8 | -2.2 | -4 | 0.9 | -0.77
Cc1ccc(C(=O)Nc2ccccc2C(=O)N2CCCC2)cc1[N+](=O)[O-] | 58* | 14 | 0.43 | -8 | 0.9 | nt
O=C(CCCN1C(=O)/C(=C/c2ccccc2Cl)SC1=S)NNC(=O)c1ccccc1Cl | 67* | 12 | -0.076 | -7 | 0.9 | 0.69
CCC(=O)Nc1ccc(C(=O)CSc2nc(N)cc(N)n2)cc1 | nt | nt | -0.017 | nt | nt | nt
O=C(Oc1ccc(Br)cc1C(=O)/C=C/c1ccccc1F)c1ccco1 | 100* | nt | 0.019 | nt | nt | nt
Fc1ccc(C2c3cccn3CCN2C(=S)Nc2cccc(F)c2)cc1 (stereo not drawn) | 21 | 17 | 0.39 | 80* | 0.8 | 0.22
Cc1ccc(-n2nnnc2SCc2nc3sc(C)c(C)c3c(=O)[nH]2)cc1 | 58* | 7 | 1.5 | -8 | 0.9 | 0.094
O=c1oc(Nc2cccc(F)c2)nc2ccccc12 | -2 | 7 | nt | 78* | 0.9 | nt
COCCCNC(=O)CN1C(=O)/C(=C/c2ccccc2)Sc2ccccc21 | nt | nt | -0.87 | nt | nt | nt
C=CCN1C(=O)C(C)NC1=S (stereo not drawn) | nt | nt | 0.5 | nt | nt | 0.05
O=C(CN(Cc1ccccc1)S(=O)(=O)c1ccccc1)N/N=C/c1ccc2c(c1)OCO2 | 63* | 13 | -1 | -1 | 0.9 | 0.58
S=C(NCc1ccccc1)NCc1ccc(CNC(=S)NCc2ccccc2)cc1 | 10 | 14 | -0.4 | 2 | 0.9 | -0.46
CCc1cc2c(=O)c(-c3cnn(-c4ccccc4)c3)c(C)oc2cc1OCC(=O)Nc1ccc(F)c(F)c1 | 53* | 16 | 0.75 | 18 | 0.8 | 0.34
Brc1cccc(OCCn2ccnc2)c1 | 15 | 12 | nt | 0 | 0.9 | 1.3
O=C(CSc1cccc2cccc(Cl)c12)NCc1cccs1 | 30 | 27 | -1.6 | 10 | 0.7 | 0.5
COc1cccc(-c2nc(NC(C)(C)C)c3ccccc3n2)c1O | 8 | 34 | 0.39 | -27 | 0.7 | 1.1
SMILES | Lmaj promast | Diaphorase inh | KCC2 mod | WT yeast gro inh | Diaphorase act | ROMK primary
CC(C)(C)c1ccc(/C=N/OCC(=O)NCc2ccc(F)cc2)cc1 | -2 | 12 | -0.33 | 49 | 0.9 | 0.29
COc1ccc(-c2nc3n(c(=O)c2C#N)CCS3)cc1 | -5 | 1 | nt | -1 | 1 | -0.069
Cc1ccc(C#CC[N+](C)(C)CC#Cc2ccccc2)cc1 | 100* | -10 | -0.059 | 7 | 1.1 | -2.5
O=C(CCCN1C(=O)/C(=C/c2ccccc2Cl)SC1=S)NNC(=O)c1ccncc1 | nt | nt | -1.1 | nt | nt | nt
COc1cc(OC)cc(C(=O)Nn2c(C)nc3ccccc3c2=O)c1 | -2 | 11 | -1.1 | -7 | 0.9 | 0.5
Cn1ccs/c1=N\C(=O)Nc1ccccc1 | -4 | 20 | nt | 8 | 0.8 | 0.48
COc1ccc(C2N(S(=O)(=O)c3ccc(C)cc3)CCN2S(=O)(=O)c2ccc(C)cc2)cc1 | 66* | 12 | 0.15 | 9 | 0.9 | 1.2
O=C(CSc1ccccc1)NCCSCc1ccccc1 | -4 | 10 | -2.6 | -5 | 0.9 | nt
Cc1ccccc1N=Nc1ccc(O)c2ncccc12 | 100* | 12 | 41* | 24 | 0.9 | 0.56
O=C(Nc1nnc(-c2ccco2)o1)C1CC1 | -6 | 10 | 1.4 | 7 | 0.9 | -1.1
CN(C)S(=O)(=O)c1ccc(N2CCCC2)c(C(=O)Nc2nc(-c3ccc(F)cc3)cs2)c1 | 98* | 12 | -4.7 | -37 | 0.9 | 0.015
COc1ccc(Cl)cc1NC(=O)NC(C)C | 95* | 7 | -0.75 | 14 | 0.9 | nt
Cc1cc(C(=O)OCC(=O)Nc2cc(C(F)(F)F)ccc2N2CCOCC2)c(C)o1 | 33 | 19 | 0.013 | 35 | 0.8 | -1.3
Nc1ccc(N2CCN(c3ccc(F)cc3)CC2)cc1 | 78* | 10 | 0.34 | 5 | 0.9 | 0.49
CN(CCC#N)C(=S)Nc1ccc(Oc2ccccc2)cc1 | 14 | 15 | -1.6 | 5 | 0.8 | nt
O=C(NCc1cn(-c2ccccc2)nc1-c1ccccc1)c1cccc([N+](=O)[O-])c1 | 25 | 18 | 0.91 | 20 | 0.8 | nt
CCCCC(=O)Nc1ccc(C(=O)NNC(=O)c2ccc(C)c(Br)c2)cc1 | -1 | -7 | 1.3 | -4 | 1.1 | nt
Fc1ccccc1-c1nc(NCc2ccco2)c2ccccc2n1 | 53* | 1 | -0.083 | 2 | 1 | 0.93
S=C(c1ccc(N2CCCC2)cc1)N1CCCCC1 | 88* | 16 | -0.45 | 5 | 0.8 | nt
COc1ccc(N(CC(=O)N2CCN(Cc3ccc4c(c3)OCO4)CC2)S(=O)(=O)c2ccc(F)cc2)cc1 | nt | nt | -0.24 | nt | nt | nt
Clc1ccc2c(Cl)c(-c3nnc(-c4ccccc4)o3)sc2c1 | -4 | nt | -0.46 | nt | nt | 0.43
CCOc1cc2[nH]c(=S)n(C(C)C)c(=O)c2cc1OCC | 9 | -5 | 9.7* | 10 | 1 | nt
O=C(C1CCC(=O)N1Cc1ccccc1Cl)N1CCN(c2ccc(F)cc2)CC1 (stereo not drawn) | -2 | 7 | -0.72 | 4 | 0.9 | nt
O=C(/C(=N/N=C/c1ccc(O)c(O)c1)c1ccccc1)c1ccccc1 | 13 | 51* | 0.11 | -9 | 0.5 | nt
CCC1CCC2(CC1)NC(=O)N(CC(=O)Nc1cc(C)on1)C2=O (stereo not drawn) | 62* | 16 | 1.8 | 11 | 0.8 | -0.056
COC(=O)c1ccccc1NC(=O)N1CCN(c2ccc(F)cc2)CC1 | 9 | 16 | 0.55 | 34 | 0.8 | 0.0098
Cc1cc(S(=O)(=O)Nc2ccc(N(C)C)cc2)c(C)s1 | 2 | 15 | nt | 10 | 0.8 | 0.21
CCOC(=O)c1c(C)[nH]c(C)c1C(=O)COc1ncnc2cc([N+](=O)[O-])ccc12 | 10 | 18 | -0.67 | 7 | 0.8 | -0.64
Cc1cc(/C(N)=N/OC(=O)c2ccc(Cl)cc2)no1 | nt | nt | 1.7 | nt | nt | nt
COc1cc(COCC(O)CN2CCN(Cc3ccccc3)CC2)cc(OC)c1OC (stereo not drawn) | 88* | 7 | -0.0098 | -1 | 0.9 | -0.26
